From ChEMBL document CHEMBL2016484, “In vitro growth inhibition of human cancer cells by novel honokiol analogs” (Bioorg Med Chem, 2012) come the findings set out here.

SMILES strings stand for the structures. Activity calls are given as the source filed them. The calls are words filed in the database; no cut-off is given here.

Test [1] concerns UACC-903. The test can be described thus: Cytotoxicity against human UACC-903 cells after 24 hrs by MTS assay. Format: functional, cell-based. As to conditions: for IC50: UACC-903, 24 h. (In general: Tetrazolium assays rely on reduction of a dye to a coloured formazan, in cell work by metabolically active cells.)
Test [2] has as its system UACC-903. The test can be described thus: Cytotoxicity against human UACC-903 cells after 72 hrs by MTS assay. Format: functional, cell-based. As to conditions: for IC50: UACC-903, 72 h.
Test [3] relates to A549. The test can be described thus: Cytotoxicity against human A549 cells after 24 hrs by MTS assay. Format: functional, cell-based. To be noted: for IC50: A549, 24 h.
In test [4] the test system is A549. Kind of test: Cytotoxicity against human A549 cells after 72 hrs by MTS assay. Format: functional, cell-based. As to conditions: for IC50: A549, 72 h.
In test [5] the test system is HT-29. Kind of test: Cytotoxicity against human HT-29 cells after 24 hrs by MTS assay. Format: functional, cell-based. As to conditions: for IC50: HT-29, 24 h.
Test [6] has as its system HT-29. The test can be described thus: Cytotoxicity against human HT-29 cells after 72 hrs by MTS assay. Format: functional, cell-based. To be noted: for IC50: HT-29, 72 h.
The test system of test [7] is UACC-903. Kind of test: Cytotoxicity against human UACC-903 cells by MTS assay. Format: functional, cell-based. To be noted: TDE = time-dependent effect.
The subject of test [8] is A549. Kind of test: Cytotoxicity against human A549 cells by MTS assay. As to conditions: TDE = time-dependent effect. Format: functional, cell-based.
Test [9] concerns HT-29. Kind of test: Cytotoxicity against human HT-29 cells by MTS assay. Format: functional, cell-based. As to conditions: TDE = time-dependent effect.
Test [10] has as its system A549. Kind of test: Cell cycle arrest in synchronized human A549 cells assessed as accumulation at G1/G0 phase at 0.5 uM after 48 hrs by propidium iodide staining-based flow cytometric analysis (reference value: 40.6 +/- 4.6%). Format: functional. For orientation: In flow cytometry, cells or beads pass a laser one at a time.
Test [11] has as its system A549. The test can be described thus: Cell cycle arrest in synchronized human A549 cells assessed as accumulation at G1/G0 phase at 2.5 uM after 48 hrs by propidium iodide staining-based flow cytometric analysis (reference value: 40.6 +/- 4.6%). Format: functional.
Test [12] has as its system A549. Kind of test: Cell cycle arrest in synchronized human A549 cells assessed as accumulation at G1/G0 phase at 10 uM after 48 hrs by propidium iodide staining-based flow cytometric analysis (reference value: 40.6 +/- 4.6%). Format: functional.
Test [13] concerns A549. Kind of test: Cell cycle arrest in synchronized human A549 cells assessed as accumulation at S phase at 0.5 uM after 48 hrs by propidium iodide staining-based flow cytometric analysis (reference value: 41.2 +/- 3.1%). Format: functional.
For test [14], the system named is A549. The test can be described thus: Cell cycle arrest in synchronized human A549 cells assessed as accumulation at S phase at 2.5 uM after 48 hrs by propidium iodide staining-based flow cytometric analysis (reference value: 41.2 +/- 3.1%). Format: functional.
Test [15] relates to A549. The test can be described thus: Cell cycle arrest in synchronized human A549 cells assessed as accumulation at S phase at 10 uM after 48 hrs by propidium iodide staining-based flow cytometric analysis (reference value: 41.2 +/- 3.1%). Format: functional.
Test [16] relates to A549. The test can be described thus: Cell cycle arrest in synchronized human A549 cells assessed as accumulation at G2/M phase at 0.5 uM after 48 hrs by propidium iodide staining-based flow cytometric analysis (reference value: 18.2 +/- 2.1%). Format: functional.
In test [17] the test system is A549. The test can be described thus: Cell cycle arrest in synchronized human A549 cells assessed as accumulation at G2/M phase at 2.5 uM after 48 hrs by propidium iodide staining-based flow cytometric analysis (reference value: 18.2 +/- 2.1%). Format: functional.
The test system of test [18] is A549. Kind of test: Cell cycle arrest in synchronized human A549 cells assessed as accumulation at G2/M phase at 10 uM after 48 hrs by propidium iodide staining-based flow cytometric analysis (reference value: 18.2 +/- 2.1%). Format: functional.
Test [19] concerns A549. The test can be described thus: Decrease in Cdk1 protein level in synchronized human A549 cells after 18 hrs by Western blot analysis. Format: functional, cell-based. The method, boiled down:
(§1)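 A549 cells synchronized with nocodazole (0.5 μg/ml, 15 h), then treated with compound (0, 0.5, 1.0, 2.0, 5.0 μM; final DMSO 0.2%) for 18 h at 37 °C. RIPA lysates with protease inhibitors, 40 μg protein on 12% SDS-PAGE, probed with rabbit polyclonal anti-human CDK1 or cyclin B1, ECL detection, densitometry; three experiments on different passages.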
On the technique in general: Immunoblotting shows a protein as a band on a membrane.

Test [20] concerns A549. Kind of test: Decrease in cyclin B1 protein level in synchronized human A549 cells after 18 hrs by Western blot analysis. Format: functional, cell-based. Summed up: as §1
Test [21] concerns A549. The test can be described thus: Cell cycle arrest in synchronized human A549 cells assessed as accumulation at S phase after 48 hrs by propidium iodide staining-based flow cytometric analysis. Format: functional.
In test [22] the test system is A549. The test can be described thus: Cell cycle arrest in synchronized human A549 cells assessed as accumulation at G2/M phase after 48 hrs by propidium iodide staining-based flow cytometric analysis. Format: functional.
In test [23] the test system is A549. The test can be described thus: Decrease in Cdk1 protein level in synchronized human A549 cells at 2 uM after 18 hrs by Western blot analysis. Format: functional, cell-based. Summed up:
as §1

Test [24] has as its system A549. Kind of test: Decrease in cyclin B1 protein level in synchronized human A549 cells at 2 uM after 18 hrs by Western blot analysis. Format: functional, cell-based. The method, boiled down:
as §1

The subject of test [25] is A549. Kind of test: Decrease in Cdk1 protein level in synchronized human A549 cells at 5 uM after 18 hrs by Western blot analysis. Format: functional, cell-based. Summed up:
as §1

The test system of test [26] is A549. The test can be described thus: Decrease in cyclin B1 protein level in synchronized human A549 cells at 5 uM after 18 hrs by Western blot analysis. Format: functional, cell-based. Summed up: as §1

For `C=CCc1cc(-c2ccc(OC)c(CC=C)c2)c(O)c(-c2ccc(OC)c(CC=C)c2)c1`, the “growth inhibition (GI)” value in test [1], in [2], in [3], in test [4], in test [5] and in test [6] was “Dose-dependent effect” in each case. For the same compound, the “growth inhibition (GI)” value in test [7], in test [8] and in test [9] was “tde” throughout. Besides, the 50% inhibitory concentration (IC50) – broadly, the concentration needed to halve the response being measured – in test [1] came out at 3.94 µM; in test [2], 2.93 µM; in test [3] it was 1.74 µM; in test [4], 1.25 µM; in [5], 16.9 µM; in test [6] it was 11.4 µM.

Consider `C=CCc1ccc(O)c(-c2ccc(O)c(CC=C)c2)c1` [HONOKIOL], for which the “growth inhibition (GI)” value in test [1], in test [2], in test [3], in test [4], in test [5] and in test [6] was “Dose-dependent effect” each time. Moreover, the “growth inhibition (GI)” value in test [7], in test [8] and in test [9] was “tde” in each case. Besides, the IC50 in test [1] amounted to 7.45 µM; in test [2], 5.1 µM; in [3] it was 12.5 µM; in test [4] it was 7.75 µM; in test [5], 23.9 µM; in test [6], 13.2 µM. The Activity in [10] is recorded as 50.5%; in test [11], 61.1%; in [12], 72.9%; in test [13], 37.9%; in [14], 28.1%; in test [15], 21.7%. In addition, the Activity in test [16] is 11.6%; in test [17] it was 10.8%; in test [18], 5.4%; in test [19] it was “Dose-dependent effect”; in [20] it was “Dose-dependent effect”.

For `C=CCc1ccc(O)c(-c2ccc(OC)c(CC=C)c2)c1` [METHYLHONOKIOL], the “growth inhibition (GI)” value in test [1], in test [2], in test [3], in test [4], in [5] and in [6] was “Dose-dependent effect” throughout. The “growth inhibition (GI)” value in test [7], in test [8] and in test [9] was “tde” throughout. Also, the IC50 in [1] came out at 37.7 µM; in test [2], 24.1 µM; in test [3], 1.56 µM; in test [4], 1.24 µM; in [5], 22.4 µM; in [6], 14.1 µM.

Take `C=CCc1cc(Br)c(O)c(-c2ccc(OC)c(CC=C)c2)c1`: the “growth inhibition (GI)” value in [1], in test [2], in test [3], in test [4], in [5] and in [6] was “Dose-dependent effect” throughout. Further, the “growth inhibition (GI)” value in [7], in test [8] and in test [9] was “tde” in each case. The IC50 in test [1] came out at 2.98 µM; in test [2] it was 1.29 µM; in test [3], 1.73 µM; in test [4], 1.04 µM; in test [5], 3.99 µM; in test [6], 1.87 µM. Also, the Activity worked out at 55.8% in [10]; 63.1% in test [11]; 76.4% in test [12]; 32.8% in [13]; 30.6% in [14]; 20.7% in [15]. For the same compound, the Activity is 11.4% in [16]; 6.3% in test [17]; 3% in test [18]; “Dose-dependent effect” in test [21]; “Dose-dependent effect” in [22]; “Dose-dependent effect” in test [19]. Moreover, the Activity entry in test [20] was “Dose-dependent effect”. Further, the outcome in test [23], in test [24], in [25] and in [26] was Active.

Consider `C=CCc1cc(-c2ccc(OC)c(CC=C)c2)ccc1O`, for which the “growth inhibition (GI)” value in test [1], in [2], in test [3], in [4], in test [5] and in test [6] was “Dose-dependent effect” throughout. In addition, the “growth inhibition (GI)” value in test [7], in test [8] and in test [9] was “tde” each time. Further, the concentration for half-maximal inhibition (IC50) in test [1] is 3.05 µM; in [2] it was 1.39 µM; in test [3], 2.47 µM; in test [4] it was 1.99 µM; in test [5] it was 3.19 µM; in [6], 2 µM. Moreover, the Activity in [10] stood at 69.8%; in test [11], 75.7%; in test [12] it was 82.8%; in test [13] it was 23%; in [14], 20.2%; in [15], 14.3%. The Activity in test [16] was 7.2%; in test [17], 4.2%; in [18], 2.8%; in test [21], “Dose-dependent effect”; in test [22], “Dose-dependent effect”; in test [19], “Dose-dependent effect”. In addition, the Activity entry in test [20] is “Dose-dependent effect”. The result in test [23], in [24], in test [25] and in test [26] was Active.

Regarding `C=CCc1cc(-c2cccc(CC=C)c2O)ccc1OC`, the “growth inhibition (GI)” value in test [1], in test [2], in test [3], in test [4], in [5] and in test [6] was “Dose-dependent effect” in each case. Besides, the “growth inhibition (GI)” value in test [7], in [8] and in test [9] was “tde” throughout. The half-maximal inhibitory concentration (IC50) in test [1] worked out at 29 µM; in test [2], 24.7 µM; in test [3], 11.3 µM; in test [4], 6.28 µM; in test [5], 16.2 µM; in test [6], 11.5 µM.

As to `C=CCc1ccc(O)c(-c2cccc(CC=C)c2O)c1`, the “growth inhibition (GI)” value in [1], in [2], in test [3], in [4], in test [5] and in [6] was “Dose-dependent effect” in each case. For the same compound, the “growth inhibition (GI)” value in test [7], in test [8] and in [9] was “tde” throughout. For the same compound, the concentration for half-maximal inhibition (IC50) came to 22.3 µM in test [1]; 17.4 µM in test [2]; 2.04 µM in test [3]; 1.08 µM in [4]; 17.4 µM in [5]; 12.4 µM in test [6].
